Bioassay records as filed in PubChem.
D1 mod – D1 dopamine receptor (human) allosteric modulation; P21728; HEK293 D1, CRE-luciferase, dopamine EC30 potentiation; actives deviate in either direction; B-score at 10 µM; actives 5.9% (n = 58,000);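 active means luminescence count or its row- and column-corrected plate score outside the 99.7% band of the plate's sample wells, on either side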
HEK293 NFkB inh – lowers PMA/ionomycin-induced NF-kB signal in HEK293 cells. HEK-293 NF-kB luciferase reporter, luminescence. inhibition, % at 3 µM. actives 0.21% (n = 62,000). AID 465;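 active means inhibition above the mean of all tested compounds plus 3 SD, cut at about 40% in these data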;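 further: 0% = stimulated DMSO wells and 100% = 10 µM reference inhibitor 5653914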
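System: NF-kB luciferase reporter HEK-293 cells | Replication: Single test | Control set: DMSO vs reference inhibitor | Evaluation: % inhibition | Schedule: 1 h pretreatment, 16 h stimulation, 37 °C | Probe or stimulus: PMA with ionomycin | Compound dosing: One dose, 3 µM | Detection: Luciferase luminescence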
BAP1 block – human BAP1 deubiquitinase inhibition; actives 0.48% (n = 72,000); Q92560; recombinant BAP1, Ub-AMC hydrolysis fluorescence kinetic; stronger effect = lower value; AID 436; calls only at 20 µM;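 active means activity remaining at or below 50% of control, provided the compound also passes the data quality filters; inactive means the rest, including low values that fail the filters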;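 further: 100% = DMSO wells rate and 0% = substrate alone blank rate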
hDAT+cocaine – changed human dopamine transporter uptake under cocaine IC80. LLC-PK1 hDAT cells, [14C]-dopamine uptake with cocaine IC80; actives deviate in either direction. Q01959. B-score at 10 µM. actives 1.3% (n = 110,000);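 active means Z score or B-score, a plate-position-corrected score, falls beyond the plate's 99.7% confidence bounds, in either direction; inactive means both scores lie inside the 99.7% bounds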;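 further: scored against the spread of the other compound wells on the same plate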
M1 antagonist – M1 muscarinic receptor (rat) antagonism | P08482 | CHO-M1 cells, Fluo-4 calcium, ACh EC80 antagonist mode; stronger effect = lower value | B-score at 10 µM | actives 3.4% (n = 64,000) | AID 628;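 active means calcium fluorescence response, raw or row-and-column corrected B-score, differing from the plate sample mean either way at a set confidence level, mostly lower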
Target sequence (P08482 whole entry, looked up): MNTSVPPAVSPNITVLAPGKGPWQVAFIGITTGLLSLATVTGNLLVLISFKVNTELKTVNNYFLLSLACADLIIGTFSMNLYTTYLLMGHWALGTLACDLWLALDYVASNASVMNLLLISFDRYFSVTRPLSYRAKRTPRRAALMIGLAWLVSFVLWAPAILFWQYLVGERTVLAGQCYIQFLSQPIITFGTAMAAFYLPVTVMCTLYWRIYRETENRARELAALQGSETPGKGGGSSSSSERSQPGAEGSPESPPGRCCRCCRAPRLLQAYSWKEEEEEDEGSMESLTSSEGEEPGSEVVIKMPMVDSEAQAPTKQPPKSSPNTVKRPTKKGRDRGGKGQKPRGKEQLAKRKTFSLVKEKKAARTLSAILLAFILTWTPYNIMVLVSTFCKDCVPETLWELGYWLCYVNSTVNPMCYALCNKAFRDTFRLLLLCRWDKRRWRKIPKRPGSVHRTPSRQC
M1 ag – agonists of M1 muscarinic receptor. CHO-M1 cells, Fluo-4 calcium fluorescence, agonist mode; stronger effect = higher value. B-score at 10 µM. actives 3% (n = 64,000). AID 626;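 active means fluorescence rise, raw or as B-score row- and column-corrected plate score, outside the 99.7% band of its plate's samples, either direction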
M1 antag conf – M1 muscarinic receptor (rat) antagonism, confirmed. CHO-M1 cells, Fluo-4 calcium, ACh EC80 antagonism; stronger effect = lower value. calcium response (max-min fluorescence) at 10 µM. actives 43% (n = 1,700). shares compounds with M1 antagonist;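 active means calcium response below the same-plate mean of wells given acetylcholine alone at its 80%-effect dose, minus 3 SD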;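 further: raw fluorescence intensity difference in arbitrary instrument units and not normalized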
mGluR4 antag – acts on human mGluR4 in M1 antagonist selectivity test | CHO-mGluR4 calcium flux, Fluo-4 fluorescence, glutamate EC80; stronger effect = lower value | shares compounds with M1 antagonist | actives 0.9% (n = 1,700) | fluorescence response (max-min) at 10 µM;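 active means fluorescence response below the plate's average for near-maximal glutamate wells, less 3 SD of those wells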;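 further: raw unnormalized fluorescence span taken in the window right after glutamate addition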
Active calls of the source: *. A selection: hits, their analogues and other compounds. The true share with any hit is near 7.2%.

O=C(CN1C2=NCCN2c2ccccc21)C12CC3CC(CC(C3)C1)C2 was read as D1 mod -1.41, HEK293 NFkB inh -5.3, BAP1 block inactive, hDAT+cocaine -0.331, M1 antagonist -9.33*, M1 ag -0.289, M1 antag conf 337* and mGluR4 antag 153.
For CCCSc1nnc2c(n1)OC(c1cccn1C)N(C(C)=O)c1ccccc1-2 (centres undefined) the results were D1 mod -0.0895, HEK293 NFkB inh 5.6, BAP1 block inactive, hDAT+cocaine 0.586, M1 antagonist -10.1*, M1 ag 0.278, M1 antag conf 23* and mGluR4 antag 229.
For COc1ccc(C(=O)NCc2n[nH]c(=S)n2-c2ccccc2)c(OC)c1 the results were BAP1 block inactive.
CN=C(NS(=O)(=O)c1ccc(C)cc1)c1ccccc1 was read as BAP1 block inactive.
`Cc1c(C#N)c2ncnc(-c3ccccc3)c2n1-c1ccccc1` gave D1 mod 0.915, HEK293 NFkB inh 17.9, BAP1 block inactive, hDAT+cocaine 0.114, M1 antagonist 0.382 and M1 ag 2.04.
Screening CC(=O)CC(=O)NC(=NC1CCCCC1)Nc1nc(C)cc(C)n1 returned D1 mod -0.331, HEK293 NFkB inh 4.6, BAP1 block inactive, hDAT+cocaine 1.03, M1 antagonist -2.91*, M1 ag -0.561, M1 antag conf 643 and mGluR4 antag 201.
`CCOC(=O)c1c(NC(=O)C(C(C)C)N2C(=O)c3ccccc3C2=O)sc2c1CCC2` (centres undefined) gave BAP1 block inactive.
For CCCc1cc(=O)[nH]c(SCC(=O)c2cc(C)n(CCOC)c2C)n1 the results were D1 mod 0.463, HEK293 NFkB inh 12.1, BAP1 block inactive, hDAT+cocaine 0.417, M1 antagonist -3.61*, M1 ag 0.0824, M1 antag conf 537 and mGluR4 antag 198.
`Nc1ncnc2nc(SCCN3CCCCC3)[nH]c12` gave D1 mod 0.126, HEK293 NFkB inh 4.3, BAP1 block inactive, M1 antagonist -2.78*, M1 ag -0.299, M1 antag conf 680 and mGluR4 antag 237.
Screening COc1ccc(N2C(=O)CC(N3CCN(C4CCc5ccccc5C4)CC3)C2=O)cc1 (centres undefined) returned D1 mod -0.348, HEK293 NFkB inh 8.9, BAP1 block inactive, hDAT+cocaine -1.32, M1 antagonist -2.25*, M1 ag 0.0495, M1 antag conf 435 and mGluR4 antag 223.
For CCOC(=O)c1oc2ccc(CNCCO)c(Cl)c2c1C the results were D1 mod -0.693, HEK293 NFkB inh 8.9, BAP1 block inactive, hDAT+cocaine 1.3, M1 antagonist -1.88*, M1 ag -0.757, M1 antag conf 519* and mGluR4 antag 212.
`O=C(NC1CCCCC1)c1sc(=S)n2c1[nH]c(=O)c1ccccc12` gave D1 mod -2.1, HEK293 NFkB inh 12.5, BAP1 block inactive, hDAT+cocaine 0.096, M1 antagonist -1.84*, M1 ag 2.64, M1 antag conf 529 and mGluR4 antag 243.
For CC1CCCN(CCC(=O)c2ccc(Br)cc2)C1 (centres undefined) the results were D1 mod -0.38, HEK293 NFkB inh 19.1, BAP1 block inactive, hDAT+cocaine -0.00345, M1 antagonist -4.54*, M1 ag -0.382, M1 antag conf 500 and mGluR4 antag 215.
c1cc2c(cc1C1CCCN1)OCCCO2 (centres undefined) was read as HEK293 NFkB inh -2.2, BAP1 block inactive, hDAT+cocaine -0.526, M1 antagonist -3.74*, M1 ag 0.527, M1 antag conf 513* and mGluR4 antag 239.
